Experimental data from article PMC9633546 (Angewandte Chemie (International Ed. in English), 2022).
In brackets after ≈: the same amount, converted by molar mass.

Tests used:
M. abscessus ATCC 19977 = assay: MIC assay in 96-well plate format, WT M. abscessus; type: cell-based, Mycobacterium abscessus subsp. abscessus; details: Mycobacteroides abscessus, ATCC19977, read-out: WT Mab MIC
Δarr M. abscessus = assay: MIC assay in 96-well plate format, arr-deleted strain; type: cell-based, Mycobacterium abscessus; details: isogenic arr-deleted M. abscessus ATCC 19977; 90 % growth inhibition
Arr Mab = assay: LC-MS/HPLC in vitro validation of ADP-ribosylation; type: biochemical, M. abscessus; details: 40 minute incubation, 5 µM enzyme
In short: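 The enzyme was recombinant M. abscessus Arr, cloned, expressed and purified in-house. Enzymatic reactions were analysed by LC-MS, quantifying the remaining rifamycin and its ADP-ribosylated adducts.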

[1] = Pharmacokinetics studies in CD-1 mice; type: in vivo, mouse
in vitro = details: plasma

Structure (SMILES)	MIC (M. abscessus ATCC 19977)	Δarr Mab MIC (Δarr M. abscessus)	ADP-ribosylation upon incubation with Arr Mab and NAD+ (Arr Mab)	V d ([1]; CD-1 mice, single dose 10 mg/kg)	fAUC/MIC ([1]; based on p.o. doses of 10 mg kg^−1)	half-life ([1]; female, CD-1, mouse, plasma, 10 mg/kg)	ADP-ribosylation upon incubation with Arr Mab and NAD+ (Arr Mab; listed as Rifabutin)	fraction unbound (in vitro)
CO[C@H]1/C=C/O[C@@]2(C)Oc3c(C)c(O)c4c(O)c(c(/C=N/N5CCN(C)CC5)c(O)c4c3C2=O)NC(=O)/C(C)=C\C=C\[C@H](C)[C@H](O)[C@@H](C)[C@@H](O)[C@@H](C)[C@H](OC(C)=O)[C@@H]1C [rifampicin]	5.3 µM (≈ 4.36 µg/mL)	260 nM	completely converted					
CC[C@H]1OC(=O)[C@H](C)[C@@H](O[C@H]2C[C@@](C)(OC)[C@@H](O)[C@H](C)O2)[C@H](C)[C@@H](O[C@@H]2O[C@H](C)C[C@H](N(C)C)[C@H]2O)[C@](C)(OC)C[C@@H](C)C(=O)[C@H](C)[C@@H](O)[C@]1(C)O [clarithromycin]	1.45 µM (≈ 1.08 µg/mL)	1800 nM						
CO[C@H]1/C=C/O[C@@]2(C)Oc3c(C)c(O)c4c(c3C2=O)C2=NC3(CCN(CC(C)C)CC3)NC2=C(NC(=O)/C(C)=C\C=C\[C@H](C)[C@H](O)[C@@H](C)[C@@H](O)[C@@H](C)[C@H](OC(C)=O)[C@@H]1C)C4=O [rifabutin]	1.15 µM (≈ 0.974 µg/mL)	31 nM	completely converted	3.51 L/kg	0.22	240 min	fully converted	0.0376
